Legend:
Mus musculus [1] = assay: Biodistribution of intravenously injected [131I]-labeled compound in gut of BDF1 female mice bearing subcutaneous Lewis lung carcinoma after 4 hours; format: ADME, organism-based; settings: in vivo, iv
Procedure, shortened: (§1)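 Female BDF1 mice bearing subcutaneous Lewis lung carcinoma received a single intravenous dose of 0.5-1.8 μg of the 131I-labeled nucleoside (55-110 kBq). They were sacrificed at set times, and tissues were weighed wet and γ-counted. Activity is expressed as percent of injected dose per gram of wet tissue, given as mean ± standard deviation for six animals.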

Mus musculus [2] = assay: Biodistribution of intravenously injected [131I]-labeled compound in heart of BDF1 female mice bearing subcutaneous Lewis lung carcinoma after 8 hours; format: ADME, organism-based; settings: in vivo, iv; procedure, shortened: as §1
Mus musculus [3] = assay: Biodistribution of intravenously injected [131I]-labeled compound in kidney of BDF1 female mice bearing subcutaneous Lewis lung carcinoma after 24 hours; format: ADME, organism-based; settings: in vivo, iv; procedure, shortened: as §1
Mus musculus [4] = assay: Biodistribution of intravenously injected [131I]-labeled compound in kidney of BDF1 female mice bearing subcutaneous Lewis lung carcinoma after 4 hours; format: ADME, organism-based; settings: in vivo, iv; procedure, shortened: as §1
Mus musculus [5] = assay: Biodistribution of intravenously injected [131I]-labeled compound in lung of BDF1 female mice bearing subcutaneous Lewis lung carcinoma after 0.25 hours; format: ADME, organism-based; settings: in vivo, iv; procedure, shortened: as §1
Mus musculus [6] = assay: Biodistribution of intravenously injected [131I]-labeled compound in lung of BDF1 female mice bearing subcutaneous Lewis lung carcinoma after 0.5 hours; format: ADME, organism-based; settings: in vivo, iv; procedure, shortened: as §1
Mus musculus [7] = assay: Biodistribution of intravenously injected [131I]-labeled compound in liver of BDF1 female mice bearing subcutaneous Lewis lung carcinoma after 0.25 hours; format: ADME, organism-based; settings: in vivo, iv; procedure, shortened: as §1
Mus musculus [8] = assay: Biodistribution of intravenously injected [131I]-labeled compound in liver of BDF1 female mice bearing subcutaneous Lewis lung carcinoma after 0.50 hours; format: ADME, organism-based; settings: in vivo, iv, 0.5 h; procedure, shortened: as §1
Mus musculus [9] = assay: Biodistribution of intravenously injected [131I]-labeled compound in liver of BDF1 female mice bearing subcutaneous Lewis lung carcinoma after 2 hours; format: ADME, organism-based; settings: in vivo, iv; procedure, shortened: as §1
Mus musculus [10] = assay: Biodistribution of intravenously injected [131I]-labeled compound in muscle of BDF1 female mice bearing subcutaneous Lewis lung carcinoma after 24 hours; format: ADME, organism-based, Muscle tissue; settings: in vivo, iv
Procedure, shortened: (§2)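 Female BDF1 mice with subcutaneous Lewis lung carcinoma given i.v. 0.5-1.8 μg of 131I-labeled nucleoside (55-110 kBq). Killed at set times. Tissues weighed wet and γ-counted. Radioactivity expressed as percent injected dose per gram wet tissue, mean ± SD of six animals.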

Mus musculus [11] = assay: Biodistribution of intravenously injected [131I]-labeled compound in muscle of BDF1 female mice bearing subcutaneous Lewis lung carcinoma after 1 hours; format: ADME, organism-based, Muscle tissue; settings: in vivo, iv; procedure, shortened: as §2
Mus musculus [12] = assay: Biodistribution of intravenously injected [131I]-labeled compound in skin of BDF1 female mice bearing subcutaneous Lewis lung carcinoma after 2 hours; format: ADME, organism-based, Zone of skin; settings: in vivo, iv; procedure, shortened: as §2
Mus musculus [13] = assay: Biodistribution of intravenously injected [131I]-labeled compound in stomach of BDF1 female mice bearing subcutaneous Lewis lung carcinoma after 2 hours; format: ADME, organism-based; settings: in vivo, iv; procedure, shortened: as §2
Mus musculus [14] = organism: Mus musculus; assay: Urinary [131I]- compound observed in BDF1 female mice bearing lewis lung tumor after 24 hr of injected [131I]-compound; format: functional, tissue-based; settings: Urine
Mus musculus [15] = organism: Mus musculus; assay: Urinary [131I]- compound observed in BDF1 female mice bearing lewis lung tumor after 6-7 hr of injected [131I]-compound; format: functional, tissue-based; settings: Urine
Mus musculus [16] = organism: Mus musculus; assay: Urinary iodide observed in BDF1 female mice bearing lewis lung tumor after 6-7 hr of injected [131I]-compound; format: functional, tissue-based; settings: Urine
Mus musculus [17] = assay: Biodistribution of intravenously injected [131I]-labeled compound in tumor of BDF1 female mice bearing subcutaneous Lewis lung carcinoma after 2 hours; format: ADME, organism-based; settings: in vivo, iv; procedure, shortened: as §2
Mus musculus [18] = assay: Biodistribution of intravenously injected [131I]-labeled compound in tumor of BDF1 female mice bearing subcutaneous Lewis lung carcinoma after 4 hr; format: ADME, organism-based; settings: in vivo, iv; procedure, shortened: as §2
Mus musculus [19] = assay: Biodistribution of intravenously injected [131I]-labeled compound in tumor of BDF1 female mice bearing subcutaneous Lewis lung carcinoma after 0.50 hours; format: ADME, organism-based; settings: in vivo, iv, 0.5 h; procedure, shortened: as §2
Mus musculus [20] = assay: Biodistribution of intravenously injected [131I]-labeled compound in tumor of BDF1 female mice bearing subcutaneous Lewis lung carcinoma after 1 hours; format: ADME, organism-based; settings: in vivo, iv; procedure, shortened: as §2
Mus musculus [21] = assay: Biodistribution of intravenously injected [82Br]-labeled compound in tumor of BDF1 female mice bearing subcutaneous Lewis lung carcinoma after 1 hours; format: ADME, organism-based; settings: in vivo, iv
Mus musculus [22] = assay: Biodistribution of intravenously injected [82Br]-labeled compound in tumor of BDF1 female mice bearing subcutaneous Lewis lung carcinoma after 24 hours; format: ADME, organism-based; settings: in vivo, iv
Mus musculus [23] = assay: Biodistribution of intravenously injected [82Br]-labeled compound in gut of BDF1 female mice bearing subcutaneous Lewis lung carcinoma after 4 hours; format: ADME, organism-based; settings: in vivo, iv
Procedure, shortened: (§3)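 Female BDF1 mice with subcutaneous Lewis lung carcinoma given an iv injection of [82Br]-labelled nucleoside, 47-130 μg carrying 20-60 kBq 82Br. Tissues were excised, weighed wet and γ-counted. Values are percent injected dose per gram of wet tissue, mean ± standard deviation of six animals, with organ-to-tumour ratios derived.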

Mus musculus [24] = assay: Biodistribution of intravenously injected [82Br]-labeled compound in heart of BDF1 female mice bearing subcutaneous Lewis lung carcinoma after 0.50 hours; format: ADME, organism-based; settings: in vivo, iv, 0.5 h; procedure, shortened: as §3
Mus musculus [25] = assay: Biodistribution of intravenously injected [82Br]-labeled compound in kidney of BDF1 female mice bearing subcutaneous Lewis lung carcinoma after 0.5 hours; format: ADME, organism-based; settings: in vivo, iv; procedure, shortened: as §3
Mus musculus [26] = assay: Biodistribution of intravenously injected [82Br]-labeled compound in kidney of BDF1 female mice bearing subcutaneous Lewis lung carcinoma after 1 hours; format: ADME, organism-based; settings: in vivo, iv; procedure, shortened: as §3
Mus musculus [27] = assay: Biodistribution of intravenously injected [82Br]-labeled compound in liver of BDF1 female mice bearing subcutaneous Lewis lung carcinoma after 0.50 hours; format: ADME, organism-based; settings: in vivo, iv, 0.5 h; procedure, shortened: as §3
Mus musculus [28] = assay: Biodistribution of intravenously injected [82Br]-labeled compound in muscle of BDF1 female mice bearing subcutaneous Lewis lung carcinoma after 8 hours; format: ADME, organism-based, Muscle tissue; settings: in vivo, iv; procedure, shortened: as §3
Mus musculus [29] = assay: Biodistribution of intravenously injected [82Br]-labeled compound in liver of BDF1 female mice bearing subcutaneous Lewis lung carcinoma after 24 hours; format: ADME, organism-based; settings: in vivo, iv; procedure, shortened: as §3
Mus musculus [30] = assay: Biodistribution of intravenously injected [82Br]-labeled compound in liver of BDF1 female mice bearing subcutaneous Lewis lung carcinoma after 8 hours; format: ADME, organism-based; settings: in vivo, iv; procedure, shortened: as §3
Mus musculus [31] = assay: Biodistribution of intravenously injected [82Br]-labeled compound in spleen of BDF1 female mice bearing subcutaneous Lewis lung carcinoma after 8 hours; format: ADME, organism-based; settings: in vivo, iv
Mus musculus [32] = assay: Biodistribution of intravenously injected [82Br]-labeled compound in stomach of BDF1 female mice bearing subcutaneous Lewis lung carcinoma after 24 hours; format: ADME, organism-based; settings: in vivo, iv
Mus musculus [33] = assay: Biodistribution of intravenously injected [82Br]-labeled compound in tumor of BDF1 female mice bearing subcutaneous Lewis lung carcinoma after 8 hours; format: ADME, organism-based; settings: in vivo, iv

Compound `O=c1[nH]c(=O)n([C@@H]2O[C@H](CO)[C@@H](O)[C@H]2F)cc1I` has an Injected dose/g (Mus musculus [1]) of 2.1%, an Injected dose/g (Mus musculus [2]) of 1.6% and an Injected dose/g (Mus musculus [3]) of 0.14%. For the same compound, the Injected dose/g (Mus musculus [4]) was 7.3%, the Injected dose/g (Mus musculus [5]) was 7.9% and the Injected dose/g (Mus musculus [6]) was 7.5%. For the same compound, the Injected dose/g (Mus musculus [7]) was 5.3%, the Injected dose/g (Mus musculus [8]) was 4.6% and the Injected dose/g (Mus musculus [9]) was 2.8%. The Injected dose/g (Mus musculus [10]) was 0.03%, the Injected dose/g (Mus musculus [11]) was 2.3% and the Injected dose/g (Mus musculus [12]) was 3.2%. For the same compound, the Injected dose/g (Mus musculus [13]) was 4%, the Radioactive constituents (Mus musculus [14]) was 37.4% and the Radioactive constituents (Mus musculus [15]) was 60.2%. For the same compound, the Radioactive constituents (Mus musculus [16]) was 39.8%, the Injected dose/g (Mus musculus [17]) was 3.8% and the Injected dose/g (Mus musculus [18]) was 3.3%. It also gave an Injected dose/g (Mus musculus [19]) of 3.7% and an Injected dose/g (Mus musculus [20]) of 4.1%.

`O=c1[nH]c(=O)n([C@H]2O[C@@H](CO)[C@H](O)[C@H]2F)cc1Br` gave an Injected dose/g (Mus musculus [21]) of 0.67%, an Injected dose/g (Mus musculus [22]) of 0.32% and an Injected dose/g (Mus musculus [23]) of 0.28%. For the same compound, the Injected dose/g (Mus musculus [24]) was 0.76%, the Injected dose/g (Mus musculus [25]) was 2.68% and the Injected dose/g (Mus musculus [26]) was 1.12%. For the same compound, the Injected dose/g (Mus musculus [27]) was 0.65%, the Injected dose/g (Mus musculus [28]) was 0.14% and the Injected dose/g (Mus musculus [29]) was 0.18%. It also gave an Injected dose/g (Mus musculus [30]) of 0.28%, an Injected dose/g (Mus musculus [31]) of 0.34% and an Injected dose/g (Mus musculus [32]) of 0.34%. It also gave an Injected dose/g (Mus musculus [33]) of 0.46%.
